The test system of one data set is red blood cells. Description: Hemolysis assay. Format: cell-based, mouse. As to conditions: 2% (v/v) RBC in PBS, 37 °C, 1 h; absorbance 540 nm; water / PBS controls. Summed up:
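Red cells were exposed to the test peptide across a concentration range, and separately to peptide–quantum dot co-assemblies (peptide fixed at 1 mg mL−1, QD level varied). Supernatants were scanned by UV-vis spectroscopy to derive hemolysis rates. Means ± s.d., n = 3; one-way ANOVA with Tukey post hoc test.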

The target of another data set is CD47 (Homo sapiens, UniProt Q08722). Put plainly: SPRi analysis of the binding between RT and CD47.

These results are taken from paper PMC9728588 (Chemical Science, 2022).

Ends that are not written are not given here.

Chain of CD47 (Q08722 19-323, species assumed): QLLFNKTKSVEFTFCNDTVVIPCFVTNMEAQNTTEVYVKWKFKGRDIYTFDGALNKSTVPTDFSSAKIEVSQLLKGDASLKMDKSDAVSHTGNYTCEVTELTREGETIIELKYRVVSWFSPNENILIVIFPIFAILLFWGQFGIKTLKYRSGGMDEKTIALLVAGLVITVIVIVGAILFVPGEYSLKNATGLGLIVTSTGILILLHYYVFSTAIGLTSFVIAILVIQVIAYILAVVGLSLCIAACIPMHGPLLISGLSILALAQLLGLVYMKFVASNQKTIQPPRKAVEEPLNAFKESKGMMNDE

By Kd is commonly meant the equilibrium constant for the complex coming apart. A higher Kd goes with a looser complex. HFEYWEERHKKLVFF [RT]: the hemolytic effect entry with red blood cells is reported as “almost no hemolytic effect”. Further, the Kd on CD47 stood at 318 nM.
